In ChEMBL document CHEMBL1240306, “Allosteric inhibitors of Bcr-abl-dependent cell proliferation” (Nat Chem Biol, 2006):

Experiments:
[1] = Antiproliferative activity against mouse 32D Bcr-abl negative cells assessed as proliferation after 48 hrs by MTT assay
[2] = test system: HL-60; assay: Antiproliferative activity against human HL60 Bcr-abl negative cells assessed as cell viability after 48 hrs by MTT assay; assay type: functional, cell-based; conditions: HL-60, 48 h
Summary of the method: (§1)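 Cells seeded at 0.3–0.6 × 10^6/ml in duplicate or triplicate with increasing compound (0.005–10 μM), 37 °C, 5% CO2, 48 h. Viability by MTT dye reduction, expressed as % growth of DMSO-treated cells; IC50 from dose-response curves. Ba/F3 lines carry geneticin selection (1 mg/ml) in RPMI-1640/10% FBS; parental Ba/F3 kept with 10 U/ml murine IL-3.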

[3] = test system: K562; assay: Antiproliferative activity against human K562 expressing Bcr-abl assessed as proliferation after 48 hrs by MTT assay; assay type: functional, cell-based; conditions: K562, 48 h; summary of the method: as §1
[4] = test system: Jurkat; assay: Antiproliferative activity against human Jurkat Bcr-abl negative cells assessed as proliferation after 48 hrs by MTT assay; assay type: functional, cell-based; summary of the method: as §1
[5] = Antiproliferative activity against human SUP-B15 expressing Bcr-abl assessed as proliferation after 48 hrs by MTT assay; assay type: functional; conditions: SUP-B15, 48 h; summary of the method: as §1
[6] = Antiproliferative activity against human M07e Bcr-abl negative cells expressing stem cell factor assessed as proliferation after 48 hrs by MTT assay; assay type: functional, cell-based; conditions: M-07e
Summary of the method: (§2)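 Human megakaryoblastic Mo7e cells grown in RPMI-1640, 20% FBS, with either 5 ng/ml human GM-CSF or 200 ng/ml stem cell factor (c-kit-driven growth). Compound up to 10 μM, 48 h at 37 °C; viability read by MTT reduction relative to DMSO-treated cells.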

[7] = Antiproliferative activity against human M07e Bcr-abl negative cells expressing granulocyte-macrophage colony stimulating factor assessed as proliferation after 48 hrs by MTT assay; assay type: functional, cell-based; conditions: M-07e; summary of the method: as §2
[8] = Antiproliferative activity against mouse BA/F3 Bcr-abl negative cells expressing FIt3-ITD kinase assessed as proliferation after 48 hrs by MTT assay; assay type: functional, cell-based; conditions: BaF3, 48 h; summary of the method: as §1
[9] = Antiproliferative activity against mouse BA/F3 Bcr-abl negative cells expressing Tel-PDGFRbeta kinase assessed as proliferation after 48 hrs by MTT assay; assay type: functional, cell-based; conditions: BaF3, 48 h; summary of the method: as §1
[10] = Antiproliferative activity against mouse BA/F3 Bcr-abl negative cells expressing TPR-MET kinase assessed as proliferation after 48 hrs by MTT assay; assay type: functional, cell-based; conditions: BaF3, 48 h; summary of the method: as §1
[11] = Antiproliferative activity against mouse BA/F3 Bcr-abl negative cells expressing Tel-JAK1 kinase assessed as proliferation after 48 hrs by MTT assay; assay type: functional, cell-based; conditions: BaF3, 48 h; summary of the method: as §1
[12] = Antiproliferation activity against mouse BA/F3 cells expressing Bcr-abl A337N mutant assessed as cell viability after 48 hrs by MTT assay; assay type: functional, cell-based; conditions: BaF3, 48 h; summary of the method: as §1
[13] = Antiproliferation activity against mouse BA/F3 cells expressing Bcr-abl assessed as cell viability after 48 hrs by MTT assay; assay type: functional, cell-based; conditions: BaF3, 48 h; summary of the method: as §1
[14] = molecular target: Mitogen-activated protein kinase 12 (Homo sapiens) (UniProt P53778); assay: Inhibition of human SAPK3 activity at 10 uM by radiometric assay
Chain of Mitogen-activated protein kinase 12 (Homo sapiens) (P53778 whole entry): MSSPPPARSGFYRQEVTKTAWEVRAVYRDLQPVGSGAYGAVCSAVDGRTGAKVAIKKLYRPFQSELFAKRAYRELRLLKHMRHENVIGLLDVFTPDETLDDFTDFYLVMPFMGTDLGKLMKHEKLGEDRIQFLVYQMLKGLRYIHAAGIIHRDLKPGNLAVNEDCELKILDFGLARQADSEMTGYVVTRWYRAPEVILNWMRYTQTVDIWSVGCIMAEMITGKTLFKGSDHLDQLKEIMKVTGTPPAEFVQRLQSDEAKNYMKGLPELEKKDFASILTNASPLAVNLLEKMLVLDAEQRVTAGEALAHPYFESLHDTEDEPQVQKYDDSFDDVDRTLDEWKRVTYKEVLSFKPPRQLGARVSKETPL

[15] = molecular target: BDNF/NT-3 growth factors receptor (Homo sapiens) (UniProt Q16620); assay: Inhibition of human TrkB activity at 10 uM by radiometric assay
[16] = molecular target: Angiopoietin-1 receptor (Homo sapiens) (UniProt Q02763); assay: Inhibition of human Tie2 activity at 10 uM by radiometric assay
[17] = molecular target: Ribosomal protein S6 kinase alpha-1 (Homo sapiens) (UniProt Q15418); assay: Inhibition of human Rsk1 activity at 10 uM by radiometric assay
Chain of Ribosomal protein S6 kinase alpha-1 (Homo sapiens) (Q15418 whole entry): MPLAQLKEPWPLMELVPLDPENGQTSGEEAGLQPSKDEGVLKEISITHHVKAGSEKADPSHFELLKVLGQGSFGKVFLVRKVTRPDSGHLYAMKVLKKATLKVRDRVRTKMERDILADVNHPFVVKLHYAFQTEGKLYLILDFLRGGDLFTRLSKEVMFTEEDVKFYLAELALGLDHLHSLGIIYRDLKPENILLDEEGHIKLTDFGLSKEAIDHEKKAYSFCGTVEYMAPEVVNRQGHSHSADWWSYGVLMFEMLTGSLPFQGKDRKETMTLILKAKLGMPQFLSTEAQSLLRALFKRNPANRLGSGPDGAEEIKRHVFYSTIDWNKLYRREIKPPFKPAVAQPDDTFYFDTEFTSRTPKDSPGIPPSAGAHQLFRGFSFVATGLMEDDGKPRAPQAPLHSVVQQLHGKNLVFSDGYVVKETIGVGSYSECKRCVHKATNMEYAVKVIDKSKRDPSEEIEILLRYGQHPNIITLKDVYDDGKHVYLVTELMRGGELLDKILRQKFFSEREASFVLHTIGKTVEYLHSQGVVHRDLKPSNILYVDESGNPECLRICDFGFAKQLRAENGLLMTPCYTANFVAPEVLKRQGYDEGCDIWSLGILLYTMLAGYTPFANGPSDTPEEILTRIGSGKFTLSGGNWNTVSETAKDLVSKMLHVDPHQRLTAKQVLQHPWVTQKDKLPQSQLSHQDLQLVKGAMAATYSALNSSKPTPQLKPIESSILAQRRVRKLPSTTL

[18] = molecular target: Serine/threonine-protein kinase D2 (Homo sapiens) (UniProt Q9BZL6); assay: Inhibition of human PKD2 activity at 10 uM by radiometric assay
Chain of Serine/threonine-protein kinase D2 (Homo sapiens) (Q9BZL6 whole entry): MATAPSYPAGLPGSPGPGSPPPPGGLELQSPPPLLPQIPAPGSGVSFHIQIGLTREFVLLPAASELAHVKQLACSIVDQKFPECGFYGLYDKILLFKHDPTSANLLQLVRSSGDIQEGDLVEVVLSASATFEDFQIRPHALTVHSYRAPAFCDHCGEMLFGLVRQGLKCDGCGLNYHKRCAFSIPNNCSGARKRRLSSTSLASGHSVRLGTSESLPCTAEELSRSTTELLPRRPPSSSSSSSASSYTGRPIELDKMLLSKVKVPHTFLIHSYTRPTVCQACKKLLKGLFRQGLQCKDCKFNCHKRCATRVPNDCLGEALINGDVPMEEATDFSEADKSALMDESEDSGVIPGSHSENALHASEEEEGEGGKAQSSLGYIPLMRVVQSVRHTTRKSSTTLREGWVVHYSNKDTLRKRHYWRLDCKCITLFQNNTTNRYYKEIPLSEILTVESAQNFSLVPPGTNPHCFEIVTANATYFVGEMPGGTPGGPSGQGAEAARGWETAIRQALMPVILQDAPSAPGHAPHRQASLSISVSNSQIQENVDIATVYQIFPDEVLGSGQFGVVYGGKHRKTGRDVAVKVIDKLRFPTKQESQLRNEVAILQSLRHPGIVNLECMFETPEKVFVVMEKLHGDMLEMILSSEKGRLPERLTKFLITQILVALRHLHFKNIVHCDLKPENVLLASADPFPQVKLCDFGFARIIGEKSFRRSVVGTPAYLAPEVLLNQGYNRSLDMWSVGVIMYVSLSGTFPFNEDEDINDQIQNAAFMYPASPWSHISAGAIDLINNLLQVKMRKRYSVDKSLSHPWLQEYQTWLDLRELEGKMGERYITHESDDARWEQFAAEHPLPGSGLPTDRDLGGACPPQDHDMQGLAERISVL

[19] = molecular target: Protein kinase C alpha type (Homo sapiens) (UniProt P17252); assay: Inhibition of human PKCalpha activity at 10 uM by radiometric assay
[20] = molecular target: Serine/threonine-protein kinase Nek2 (Homo sapiens) (UniProt P51955); assay: Inhibition of human NEK2 activity at 10 uM by radiometric assay
[21] = molecular target: MAP kinase-activated protein kinase 2 (Homo sapiens) (UniProt P49137); assay: Inhibition of human MAPKAP-K2 activity at 10 uM by radiometric assay
[22] = molecular target: Mitogen-activated protein kinase 1 (Homo sapiens) (UniProt P28482); assay: Inhibition of human MAPK1 activity at 10 uM by radiometric assay
[23] = molecular target: RAF proto-oncogene serine/threonine-protein kinase (Homo sapiens) (UniProt P04049); assay: Inhibition of human c-RAF activity at 10 uM by radiometric assay
Chain of RAF proto-oncogene serine/threonine-protein kinase (Homo sapiens) (P04049 whole entry): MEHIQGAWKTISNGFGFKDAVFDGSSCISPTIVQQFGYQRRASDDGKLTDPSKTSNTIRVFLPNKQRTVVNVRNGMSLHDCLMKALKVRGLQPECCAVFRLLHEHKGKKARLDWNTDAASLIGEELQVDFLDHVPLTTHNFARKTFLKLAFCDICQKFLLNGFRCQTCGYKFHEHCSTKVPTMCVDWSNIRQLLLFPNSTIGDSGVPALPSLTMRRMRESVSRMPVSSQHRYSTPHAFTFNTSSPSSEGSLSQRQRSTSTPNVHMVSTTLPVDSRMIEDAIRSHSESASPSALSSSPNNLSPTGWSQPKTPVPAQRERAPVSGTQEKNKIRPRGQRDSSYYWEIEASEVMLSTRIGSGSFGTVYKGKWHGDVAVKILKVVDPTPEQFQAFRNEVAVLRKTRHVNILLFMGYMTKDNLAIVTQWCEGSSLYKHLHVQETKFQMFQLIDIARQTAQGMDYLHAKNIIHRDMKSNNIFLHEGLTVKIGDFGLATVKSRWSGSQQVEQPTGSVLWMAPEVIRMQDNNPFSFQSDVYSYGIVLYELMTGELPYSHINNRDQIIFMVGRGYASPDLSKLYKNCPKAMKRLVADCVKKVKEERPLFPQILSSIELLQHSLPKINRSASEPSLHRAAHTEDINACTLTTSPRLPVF

[24] = molecular target: Casein kinase II subunit alpha (Homo sapiens) (UniProt P68400); assay: Inhibition of human CK2 activity at 10 uM by radiometric assay
[25] = molecular target: Serine/threonine-protein kinase Chk2 (Homo sapiens) (UniProt O96017); assay: Inhibition of human CHK2 activity at 10 uM by radiometric assay
[26] = molecular target: Mast/stem cell growth factor receptor Kit (Homo sapiens) (UniProt P10721); assay: Inhibition of human c-kit activity at 10 uM by radiometric assay
[27] = molecular target: Vascular endothelial growth factor receptor 2 (Homo sapiens) (UniProt P35968); assay: Inhibition of human KDR activity at 10 uM by radiometric assay
[28] = molecular target: Insulin receptor (Homo sapiens) (UniProt P06213); assay: Inhibition of human IR activity at 10 uM by radiometric assay
[29] = molecular target: Insulin-like growth factor 1 receptor (Homo sapiens) (UniProt P08069); assay: Inhibition of human IGF-1R activity at 10 uM by radiometric assay
Chain of Insulin-like growth factor 1 receptor (Homo sapiens) (P08069 31-736 limits assumed): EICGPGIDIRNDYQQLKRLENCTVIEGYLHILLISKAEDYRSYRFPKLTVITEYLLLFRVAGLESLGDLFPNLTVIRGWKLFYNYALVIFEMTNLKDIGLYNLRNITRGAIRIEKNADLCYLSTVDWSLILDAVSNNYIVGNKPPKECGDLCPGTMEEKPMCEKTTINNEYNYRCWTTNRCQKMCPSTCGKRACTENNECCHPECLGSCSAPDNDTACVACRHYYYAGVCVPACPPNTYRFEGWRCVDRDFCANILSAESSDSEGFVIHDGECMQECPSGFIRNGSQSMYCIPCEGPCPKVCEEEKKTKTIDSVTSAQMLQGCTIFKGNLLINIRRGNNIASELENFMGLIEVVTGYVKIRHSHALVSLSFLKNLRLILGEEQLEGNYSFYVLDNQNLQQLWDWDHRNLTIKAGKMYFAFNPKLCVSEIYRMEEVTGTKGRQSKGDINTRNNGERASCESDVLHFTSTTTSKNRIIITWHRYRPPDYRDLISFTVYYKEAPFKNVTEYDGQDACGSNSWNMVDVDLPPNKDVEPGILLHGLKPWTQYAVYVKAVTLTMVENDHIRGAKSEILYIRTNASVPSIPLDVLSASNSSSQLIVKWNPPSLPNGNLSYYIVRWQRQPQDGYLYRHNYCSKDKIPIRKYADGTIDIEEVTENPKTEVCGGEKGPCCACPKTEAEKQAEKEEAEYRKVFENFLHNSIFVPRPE
Chain of Insulin-like growth factor 1 receptor (Homo sapiens) (P08069 741-1367 limits assumed): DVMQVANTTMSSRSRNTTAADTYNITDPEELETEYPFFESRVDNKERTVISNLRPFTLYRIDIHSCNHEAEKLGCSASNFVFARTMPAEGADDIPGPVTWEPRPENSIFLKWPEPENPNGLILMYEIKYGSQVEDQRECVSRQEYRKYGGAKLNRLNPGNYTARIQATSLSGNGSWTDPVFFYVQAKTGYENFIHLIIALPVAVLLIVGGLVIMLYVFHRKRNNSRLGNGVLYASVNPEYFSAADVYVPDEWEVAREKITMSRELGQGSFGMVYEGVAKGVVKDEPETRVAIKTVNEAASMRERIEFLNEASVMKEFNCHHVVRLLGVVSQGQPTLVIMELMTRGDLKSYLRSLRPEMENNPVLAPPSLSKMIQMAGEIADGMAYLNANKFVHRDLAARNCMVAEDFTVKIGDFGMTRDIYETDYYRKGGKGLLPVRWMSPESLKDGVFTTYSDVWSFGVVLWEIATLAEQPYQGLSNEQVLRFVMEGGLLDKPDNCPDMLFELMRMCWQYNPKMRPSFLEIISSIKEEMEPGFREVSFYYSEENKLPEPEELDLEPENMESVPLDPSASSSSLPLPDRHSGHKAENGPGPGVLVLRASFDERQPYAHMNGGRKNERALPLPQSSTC

[30] = molecular target: Vascular endothelial growth factor receptor 3 (Homo sapiens) (UniProt P35916); assay: Inhibition of human Flt-4 activity at 10 uM by radiometric assay
[31] = molecular target: Fibroblast growth factor receptor 3 (Homo sapiens) (UniProt P22607); assay: Inhibition of human FGFR3 activity at 10 uM by radiometric assay
[32] = molecular target: Tyrosine-protein kinase ZAP-70 (Homo sapiens) (UniProt P43403); assay: Inhibition of human ZAP-70 activity at 10 uM by radiometric assay
[33] = molecular target: Tyrosine-protein kinase Fes/Fps (Homo sapiens) (UniProt P07332); assay: Inhibition of human Fes activity at 10 uM by radiometric assay
Chain of Tyrosine-protein kinase Fes/Fps (Homo sapiens) (P07332 whole entry): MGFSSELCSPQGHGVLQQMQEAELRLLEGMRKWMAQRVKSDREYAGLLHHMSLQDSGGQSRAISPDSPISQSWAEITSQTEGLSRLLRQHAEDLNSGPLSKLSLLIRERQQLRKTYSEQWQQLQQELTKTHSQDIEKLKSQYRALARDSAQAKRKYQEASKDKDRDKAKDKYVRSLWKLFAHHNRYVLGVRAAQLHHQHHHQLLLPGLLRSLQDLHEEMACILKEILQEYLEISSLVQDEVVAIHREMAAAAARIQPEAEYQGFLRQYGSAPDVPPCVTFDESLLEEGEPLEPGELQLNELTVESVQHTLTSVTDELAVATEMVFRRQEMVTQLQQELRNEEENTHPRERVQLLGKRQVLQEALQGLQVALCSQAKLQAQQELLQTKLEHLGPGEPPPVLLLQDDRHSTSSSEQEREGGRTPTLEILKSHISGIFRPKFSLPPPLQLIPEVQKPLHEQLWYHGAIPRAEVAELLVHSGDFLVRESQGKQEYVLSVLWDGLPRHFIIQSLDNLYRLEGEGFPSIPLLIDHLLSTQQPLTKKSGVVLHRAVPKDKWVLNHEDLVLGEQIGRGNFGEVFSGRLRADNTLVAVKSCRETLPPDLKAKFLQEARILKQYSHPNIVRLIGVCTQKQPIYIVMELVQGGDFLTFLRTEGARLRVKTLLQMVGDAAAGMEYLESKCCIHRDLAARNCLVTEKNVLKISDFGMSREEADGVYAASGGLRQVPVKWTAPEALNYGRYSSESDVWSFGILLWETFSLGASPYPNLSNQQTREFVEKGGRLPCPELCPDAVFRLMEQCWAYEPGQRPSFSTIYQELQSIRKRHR

[34] = molecular target: Cytoplasmic tyrosine-protein kinase BMX (Homo sapiens) (UniProt P51813); assay: Inhibition of human Bmx activity at 10 uM by radiometric assay
[35] = molecular target: 5'-AMP-activated protein kinase catalytic subunit alpha-2 (Rattus norvegicus) (UniProt Q09137); conditions: 10 uM
[36] = molecular target: cAMP-dependent protein kinase catalytic subunit beta (Homo sapiens) (UniProt P22694); conditions: 10 uM
[37] = molecular target: Serine/threonine-protein kinase 3 (Homo sapiens) (UniProt Q13188); conditions: 10 uM
[38] = molecular target: Platelet-derived growth factor receptor alpha (Homo sapiens) (UniProt P16234); conditions: 10 uM

Row | IC50 [2] [nM] | IC50 [3] [nM] | IC50 [4] [nM] | inhibition [14] [%] | inhibition [15] [%] | inhibition [16] [%] | inhibition [17] [%] | inhibition [18] [%] | inhibition [19] [%] | inhibition [20] [%] | Structure (SMILES) | IC50 [1] [nM] | IC50 [5] [nM] | IC50 [6] [nM] | IC50 [7] [nM] | IC50 [8] [nM] | IC50 [9] [nM] | IC50 [10] [nM] | IC50 [11] [nM] | IC50 [12] [nM] | IC50 [13] [nM] | also measured
1 | > 10000 | 109 | > 10000 | 7 | 34 | 66 | 58 | 11 | 17 | 7 | Cc1ccc(NC(=O)c2ccc(CN3CCN(C)CC3)cc2)cc1Nc1nccc(-c2cccnc2)n1 [IMATINIB] | > 10000 | 111 | 257 | > 10000 | > 10000 | 27 | > 10000 | > 10000 | 339 | 190 | inhibition [21]: 19%; inhibition [22]: 4%; inhibition [23]: 89%; inhibition [24]: 17%; inhibition [25]: 17%; inhibition [26]: 88%; inhibition [27]: 22%; inhibition [28]: 2%; inhibition [29]: 17%; inhibition [30]: 79%; inhibition [31]: 27%; inhibition [32]: 29%; inhibition [33]: 62%; inhibition [34]: 27%; inhibition [35]: 1%; inhibition [36]: 1%; inhibition [37]: 15%; inhibition [38]: 89%
2 | > 10000 | 273 | > 10000 | 0 | 4 | 2 | 0 | 55 | 0 | 3 | NC(=O)c1cccc(-c2cc(Nc3ccc(OC(F)(F)F)cc3)ncn2)c1 | > 10000 | 268 | > 10000 | > 10000 | > 10000 | > 10000 | > 10000 | > 10000 | > 10000 | 138 | inhibition [21]: 0%; inhibition [22]: 40%; inhibition [23]: 0%; inhibition [24]: 0%; inhibition [25]: 0%; inhibition [26]: 39%; inhibition [27]: 23%; inhibition [28]: 26%; inhibition [29]: 28%; inhibition [30]: 30%; inhibition [31]: 7%; inhibition [32]: 0%; inhibition [33]: 7%; inhibition [34]: 7%; inhibition [35]: 0%; inhibition [36]: 0%; inhibition [37]: 0%; inhibition [38]: 0%
